Tests used:
[1] = tested on: SK-MEL-5; assay: Growth inhibition of human SK-MEL-5 cells after 48 hrs by sulforhodamine B assay; type: functional, cell-based; settings: for CC50: read-out: LC50 (the source's name)
How it was run: (§1)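 Cells grown in RPMI 1640 with 5% FBS and 2 mM L-glutamine, seeded at 5,000–40,000 cells/well according to doubling time. After 24 h, time-zero plates are TCA-fixed. Five concentrations (10-fold or ½log dilutions, DMSO stocks) are applied for 48 h at 37 °C, 5% CO₂. Cells are TCA-fixed, SRB-stained and read at 515 nm. IC₅₀ is taken from [(Ti−Tz)/(C−Tz)]×100 = 50.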

[2] = tested on: OVCAR-8; assay: Growth inhibition of human OVCAR8 cells after 48 hrs by sulforhodamine B assay; type: functional, cell-based; settings: for CC50: read-out: LC50 (the source's name); how it was run: as §1
[3] = tested on: DU-145; assay: Growth inhibition of human DU145 cells after 48 hrs by sulforhodamine B assay; type: functional, cell-based; settings: for CC50: read-out: LC50 (the source's name); how it was run: as §1
[4] = tested on: EKVX; assay: Cytotoxicity against human EKVX cells assessed as cell growth at 0.001 uM after 48 hrs by sulforhodamine B assay; type: functional; settings: read-out: Activity
[5] = tested on: MDA-MB-468; assay: Cytotoxicity against human MDA-MB-468 cells assessed as cell growth at 0.01 uM after 48 hrs by sulforhodamine B assay; type: functional; settings: MDA-MB-468, 48 h, read-out: Activity
[6] = tested on: K562; assay: Cytotoxicity against human K562 cells assessed as cell growth at 100 nM after 48 hrs by sulforhodamine B assay; type: functional; settings: K562, 48 h, read-out: Activity
[7] = tested on: HOP-62; assay: Cytotoxicity against human HOP62 cells assessed as cell growth at 100 nM after 48 hrs by sulforhodamine B assay; type: functional; settings: HOP-62, 48 h, read-out: Activity
[8] = tested on: HCT-15; assay: Cytotoxicity against human HCT15 cells assessed as cell growth at 100 nM after 48 hrs by sulforhodamine B assay; type: functional; settings: HCT-15, 48 h, read-out: Activity
[9] = tested on: SK-MEL-5; assay: Cytotoxicity against human SK-MEL-5 cells assessed as cell growth at 100 nM after 48 hrs by sulforhodamine B assay; type: functional; settings: SK-MEL-5, 48 h, read-out: Activity
[10] = tested on: UACC-62; assay: Cytotoxicity against human UACC62 cells assessed as cell growth at 100 nM after 48 hrs by sulforhodamine B assay; type: functional; settings: UACC-62, 48 h, read-out: Activity
[11] = tested on: 786-0; assay: Cytotoxicity against human 786-0 cells assessed as cell growth at 100 nM after 48 hrs by sulforhodamine B assay; type: functional; settings: 786-0, 48 h, read-out: Activity
How it was run: (§2)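 Cells grown in RPMI 1640 with 5% FBS and 2 mM L-glutamine, seeded at 5,000–40,000 cells/well by doubling time. Time-zero plates TCA-fixed after 24 h. Five concentrations (10-fold or half-log dilutions from DMSO stock) added; 48 h at 37 °C, 5% CO2. Cold TCA fixation (final 10%, 60 min, 4 °C), 0.4% SRB stain, dye solubilized in 10 mM trizma base, A515.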

[12] = tested on: ACHN; assay: Cytotoxicity against human ACHN cells assessed as cell growth at 100 nM after 48 hrs by sulforhodamine B assay; type: functional; settings: read-out: Activity; how it was run: as §2
[13] = tested on: HCT-15; assay: Cytotoxicity against human HCT15 cells assessed as cell growth at 10 uM after 48 hrs by sulforhodamine B assay; type: functional; settings: HCT-15, 48 h, read-out: Activity
[14] = tested on: SW-620; assay: Cytotoxicity against human SW620 cells assessed as cell growth at 10 uM after 48 hrs by sulforhodamine B assay; type: functional; settings: SW-620, 48 h, read-out: Activity
[15] = tested on: SNB-75; assay: Cytotoxicity against human SNB75 cells assessed as cell growth at 10 uM after 48 hrs by sulforhodamine B assay; type: functional; settings: SNB-75, 48 h, read-out: Activity
[16] = tested on: U-251; assay: Cytotoxicity against human U251 cells assessed as cell growth at 10 uM after 48 hrs by sulforhodamine B assay; type: functional; settings: U-251, 48 h, read-out: Activity
[17] = tested on: SW-620; assay: Cytotoxicity against human SW620 cells assessed as cell growth at 0.01 uM after 48 hrs by sulforhodamine B assay; type: functional; settings: SW-620, 48 h, read-out: Activity
[18] = tested on: SF-539; assay: Cytotoxicity against human SF539 cells assessed as cell growth at 0.01 uM after 48 hrs by sulforhodamine B assay; type: functional; settings: SF-539, 48 h, read-out: Activity
[19] = tested on: OVCAR-3; assay: Cytotoxicity against human OVCAR-3 cells assessed as cell growth at 10 uM after 48 hrs by sulforhodamine B assay; type: functional; settings: OVCAR-3, 48 h, read-out: Activity
[20] = Cytotoxicity against human Hs 578T cells assessed as cell growth at 10 uM after 48 hrs by sulforhodamine B assay; type: functional; settings: read-out: Activity
[21] = tested on: BT-549; assay: Cytotoxicity against human BT549 cells assessed as cell growth at 10 uM after 48 hrs by sulforhodamine B assay; type: functional; settings: BT-549, 48 h, read-out: Activity; how it was run: as §2
[22] = tested on: NCI-H460; assay: Cytotoxicity against human NCI-H460 cells assessed as cell growth at 1 uM after 48 hrs by sulforhodamine B assay; type: functional; settings: NCI-H460, 48 h, read-out: Activity
[23] = tested on: HCT-116; assay: Cytotoxicity against human HCT116 cells assessed as cell growth at 1 uM after 48 hrs by sulforhodamine B assay; type: functional; settings: HCT-116, 48 h, read-out: Activity
[24] = tested on: KM12; assay: Cytotoxicity against human KM12 cells assessed as cell growth at 1 uM after 48 hrs by sulforhodamine B assay; type: functional; settings: KM12, 48 h, read-out: Activity
[25] = tested on: SF-295; assay: Cytotoxicity against human SF295 cells assessed as cell growth at 1 uM after 48 hrs by sulforhodamine B assay; type: functional; settings: SF-295, 48 h, read-out: Activity
[26] = tested on: TK-10; assay: Cytotoxicity against human TK10 cells assessed as cell growth at 0.01 uM after 48 hrs by sulforhodamine B assay; type: functional; settings: TK-10, 48 h, read-out: Activity
[27] = tested on: UACC-257; assay: Cytotoxicity against human UACC257 cells assessed as cell growth at 1 uM after 48 hrs by sulforhodamine B assay; type: functional; settings: UACC-257, 48 h, read-out: Activity
[28] = tested on: OVCAR-4; assay: Cytotoxicity against human OVCAR4 cells assessed as cell growth at 1 uM after 48 hrs by sulforhodamine B assay; type: functional; settings: OVCAR-4, 48 h, read-out: Activity
[29] = tested on: ACHN; assay: Cytotoxicity against human ACHN cells assessed as cell growth at 1 uM after 48 hrs by sulforhodamine B assay; type: functional; settings: read-out: Activity; how it was run: as §2
[30] = tested on: CAKI-1; assay: Cytotoxicity against human Caki1 cells assessed as cell growth at 1 uM after 48 hrs by sulforhodamine B assay; type: functional; settings: CAKI-1, 48 h, read-out: Activity; how it was run: as §2
[31] = tested on: BT-549; assay: Cytotoxicity against human BT549 cells assessed as cell growth at 1 uM after 48 hrs by sulforhodamine B assay; type: functional; settings: BT-549, 48 h, read-out: Activity; how it was run: as §2
[32] = tested on: NCI-H460; assay: Cytotoxicity against human NCI-H460 cells assessed as cell growth at 10 uM after 48 hrs by sulforhodamine B assay; type: functional; settings: NCI-H460, 48 h, read-out: Activity
[33] = tested on: HT-29; assay: Growth inhibition of human HT-29 cells after 48 hrs by sulforhodamine B assay; type: functional, cell-based; settings: HT-29, 48 h; for CC50: read-out: LC50 (the source's name); how it was run: as §1

CC(=O)Nc1cccc(-c2ccc(-c3ccnc(NC(=O)Nc4cc(C(F)(F)F)cc(C(F)(F)F)c4)n3)cn2)c1.Cl
GI50 ([1]; Homo sapiens, SK-MEL-5, 48 h): 1.35 µM
TGI ([1]; Homo sapiens, SK-MEL-5, 48 h): 2.64 µM
IC50 ([1]; Homo sapiens, SK-MEL-5, 48 h, read-out: IC50): 1.35 µM
CC50 ([1]; Homo sapiens, SK-MEL-5, 48 h): 5.13 µM
GI50 ([2]; Homo sapiens, OVCAR-8, 48 h): 2.07 µM
TGI ([2]; Homo sapiens, OVCAR-8, 48 h): 5.93 µM
IC50 ([2]; Homo sapiens, OVCAR-8, 48 h, read-out: IC50): 2.07 µM
CC50 ([2]; Homo sapiens, OVCAR-8, 48 h): 26.4 µM
GI50 ([3]; Homo sapiens, DU-145, 48 h): 6.57 µM
TGI ([3]; Homo sapiens, DU-145, 48 h): 19.6 µM
IC50 ([3]; Homo sapiens, DU-145, 48 h, read-out: IC50): 6.57 µM
CC50 ([3]; Homo sapiens, DU-145, 48 h): 47 µM
growth at 0.001 µM [4]: 90%
growth at 0.01 µM [5]: 86%
growth at 0.1 µM [6]: 69%
growth at 0.1 µM [7]: 100%
growth at 0.1 µM [8]: 90%
growth at 0.1 µM [9]: 73%
growth at 0.1 µM [10]: 82%
growth at 0.1 µM [11]: 62%
growth at 0.1 µM [12]: 93%
growth at 10 µM [13]: -86%
growth at 10 µM [14]: 41%
growth at 10 µM [15]: -57%
growth at 10 µM [16]: -96%
growth at 0.01 µM [17]: 95%
growth at 0.01 µM [18]: 78%
growth at 10 µM [19]: 100%
growth at 10 µM [20]: 18%
growth at 10 µM [21]: -97%
growth at 1 µM [22]: -14%
growth at 1 µM [23]: -35%
growth at 1 µM [24]: -10%
growth at 1 µM [25]: -15%
growth at 0.01 µM [26]: 102%
growth at 1 µM [27]: -45%
growth at 1 µM [28]: 4%
growth at 1 µM [29]: 20%
growth at 1 µM [30]: -7%
growth at 1 µM [31]: 43%
growth at 10 µM [32]: -60%
GI50 [33]: 3 µM
IC50 [33]: 3 µM
TGI [33]: 8.74 µM
CC50 [33]: 57.6 µM

CC(=O)c1ccccc1-c1ccc(-c2ccnc(NC(=O)Nc3cc(N4CCOCC4)cc(C(F)(F)F)c3)n2)cn1
TGI ([1]; Homo sapiens, SK-MEL-5, 48 h): > 100 µM
CC50 ([1]; Homo sapiens, SK-MEL-5, 48 h): > 100 µM
IC50 ([1]; sk-mel-5): Not Active
TGI ([2]; Homo sapiens, OVCAR-8, 48 h): > 100 µM
CC50 ([2]; Homo sapiens, OVCAR-8, 48 h): > 100 µM
IC50 ([2]; ovcar-8): Not Active
TGI ([3]; Homo sapiens, DU-145, 48 h): > 100 µM
CC50 ([3]; Homo sapiens, DU-145, 48 h): > 100 µM
IC50 ([3]; du-145): Not Active
growth at 0.001 µM [4]: 95%
growth at 0.01 µM [5]: 105%
growth at 0.1 µM [6]: 69%
growth at 0.1 µM [7]: 100%
growth at 0.1 µM [8]: 92%
growth at 0.1 µM [9]: 84%
growth at 0.1 µM [10]: 90%
growth at 0.1 µM [11]: 98%
growth at 0.1 µM [12]: 91%
growth at 10 µM [13]: 87%
growth at 10 µM [14]: 102%
growth at 10 µM [15]: -45%
growth at 10 µM [16]: 39%
growth at 0.01 µM [17]: 106%
growth at 0.01 µM [18]: 107%
growth at 10 µM [19]: 51%
growth at 10 µM [20]: 13%
growth at 10 µM [21]: 46%
growth at 1 µM [22]: 61%
growth at 1 µM [23]: 69%
growth at 1 µM [24]: 86%
growth at 1 µM [25]: 48%
growth at 0.01 µM [26]: 117%
growth at 1 µM [27]: 66%
growth at 1 µM [28]: 48%
growth at 1 µM [29]: 42%
growth at 1 µM [30]: 58%
growth at 1 µM [31]: 21%
growth at 10 µM [32]: 88%
GI50 [33]: > 100 µM
IC50 [33]: > 100 µM
TGI [33]: > 100 µM
CC50 [33]: > 100 µM

— ChEMBL document CHEMBL1165943, “Design and synthesis of new anticancer pyrimidines with multiple-kinase inhibitory effect” (Bioorg Med Chem, 2010)
